The text below walks through data of ChEMBL document CHEMBL2016559, “Synthesis and cytotoxic activity evaluation of dihydrocucurbitacin B and cucurbitacin B derivatives” (Bioorg Med Chem, 2012).

In assay [1] the test system is A549. As to the kind of experiment: Ratio of IC50 for human A549 cells after 48 hrs to IC50 for human A549 cells after 72 hrs. The class given is functional. The method in brief: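 Ratio of the 48 h to the 72 h IC50 in A549 cells. Both IC50s come from the MTT assay (1x10⁴ cells/well, 24 h attachment, then 48 h or 72 h compound exposure). Each was fitted by log(compound) vs normalized response nonlinear regression (variable slope), relative to untreated controls.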

Assay [2] concerns A549. Briefly: Cytotoxicity against human A549 cells after 48 hrs by MTT assay. The class given is functional, cell-based. The settings on record: A549, 48 h. An outline of the steps: (§1)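 A549 human NSCLC cells kept in MEM with 10% FBS, penicillin/streptomycin and amphotericin B at 37 °C under humidified 5% CO2. Seeded at 1x10⁴ cells/well and left 24 h, then exposed to a range of concentrations for 48 h or 72 h at 37 °C. MTT (1 mg/mL) added for 4 h, formazan dissolved in DMSO, absorbance read at 540 nm. IC50 taken against untreated controls by log(compound) vs normalized response (variable slope) fit, with 95% CI.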

Assay [3] relates to A549. As to the kind of experiment: Cytotoxicity against human A549 cells after 72 hrs by MTT assay. The class given is functional, cell-based. Conditions: A549, 72 h. An outline of the steps: as §1

Regarding `CC(=O)OC(C)(C)CCC(=O)[C@](C)(O)[C@H]1C(=O)C[C@@]2(C)[C@@H]3CC=C4[C@@H](C[C@H](O)C(=O)C4(C)C)[C@]3(C)C(=O)C[C@]12C`, the “Ratio IC50” value with A549 [1] amounted to 2.1. Moreover, the IC50 in the assay with A549 [2] was determined as 54.4 µM; in the assay with A549 [3], 26.5 µM.

For the molecule `CC(=O)OC(C)(C)CCC(=O)[C@](C)(O)[C@H]1C(=O)C[C@@]2(C)[C@@H]3CC=C4[C@@H](C=C(O)C(=O)C4(C)C)[C@]3(C)C(=O)C[C@]12C`, the IC50 in the assay with A549 [2] and in the assay with A549 [3] was > 100 µM throughout.

For the molecule `CC(=O)O[C@H]1C[C@@H]2C(=CC[C@@H]3[C@@]2(C)C(=O)C[C@]2(C)[C@@H]([C@@](C)(O)C(=O)CCC(C)(C)OC(C)=O)[C@H](OC(C)=O)C[C@@]32C)C(C)(C)C1=O`, the IC50 in the assay on A549 [2] is > 100 µM; in the assay with A549 [3], 72.5 µM.

As for `CC(=O)OC(C)(C)CCC(=O)[C@](C)(O)[C@H]1[C@H](OC(=O)CCC(=O)O)C[C@@]2(C)[C@@H]3CC=C4[C@@H](C[C@H](OC(=O)CCC(=O)O)C(=O)C4(C)C)[C@]3(C)C(=O)C[C@]12C`, the concentration for half-maximal inhibition (IC50) in the assay on A549 [2] and in the assay with A549 [3] was > 100 µM throughout.

As for `CC(=O)O[C@H]1C[C@@H]2C(=CC[C@@H]3[C@@]2(C)C(=O)C[C@]2(C)[C@@H]([C@@](C)(O)C(=O)/C=C/C(C)(C)OC(C)=O)[C@H](OC(C)=O)C[C@@]32C)C(C)(C)C1=O`, the “Ratio IC50” value with A549 [1] is 5.5. Further, the figures for the IC50 in the assay on A549 [2] and in the assay with A549 [3] were 14.7 µM and 2.64 µM, respectively.

Take `CC(=O)OC(C)(C)CCC(=O)[C@](C)(O)[C@H]1[C@H](O)C[C@@]2(C)[C@@H]3CC=C4[C@@H](C[C@H](OC(=O)c5ccccc5)C(=O)C4(C)C)[C@]3(C)C(=O)C[C@]12C`: the IC50 in the assay with A549 [2] and in the assay with A549 [3] was > 100 µM throughout.

Regarding `CC(=O)OC(C)(C)CCC(=O)[C@](C)(O)[C@H]1[C@H](OC(=O)c2ccccc2)C[C@@]2(C)[C@@H]3CC=C4[C@@H](C[C@H](OC(=O)c5ccccc5)C(=O)C4(C)C)[C@]3(C)C(=O)C[C@]12C`, the IC50 in the assay with A549 [2] and in the assay on A549 [3] was > 100 µM each time.

Regarding `CC(=O)OC(C)(C)CCC(=O)[C@](C)(O)[C@H]1[C@H](OC(=O)n2ccnc2)C[C@@]2(C)[C@@H]3CC=C4[C@@H](C[C@H](OC(=O)n5ccnc5)C(=O)C4(C)C)[C@]3(C)C(=O)C[C@]12C`, the half-maximal inhibitory concentration (IC50) in the assay with A549 [2] and in the assay with A549 [3] was > 100 µM each time.

As to `CC(=O)O[C@@H]1C[C@@]2(C)[C@@H]3CC=C4[C@@H](C[C@H](Sc5ccccc5)C(=O)C4(C)C)[C@]3(C)C(=O)C[C@]2(C)[C@H]1[C@@](C)(O)C(=O)CCC(C)(C)OC(C)=O`, the half-maximal inhibitory concentration (IC50) in the assay with A549 [2] and in the assay with A549 [3] was > 100 µM each time.

`CC(=O)O[C@@H]1C[C@@]2(C)[C@@H]3CC=C4[C@@H](C[C@H](SC(C)=O)C(=O)C4(C)C)[C@]3(C)C(=O)C[C@]2(C)[C@H]1[C@@](C)(O)C(=O)CCC(C)(C)OC(C)=O`: the IC50 with A549 [2] and in the assay with A549 [3] was > 100 µM each time.

On to `CC(=O)OC(C)(C)CCC(=O)[C@](C)(O)[C@H]1[C@H](O)C[C@@]2(C)[C@@H]3CC=C4[C@@H](Cc5sc(N)nc5C4(C)C)[C@]3(C)C(=O)C[C@]12C`, for which the IC50 in the assay with A549 [2] and in the assay on A549 [3] was > 100 µM in each case.

`CC(=O)OC(C)(C)/C=C/C(=O)[C@](C)(O)[C@H]1[C@H](O)C[C@@]2(C)[C@@H]3CC=C4[C@@H](Cc5sc(N)nc5C4(C)C)[C@]3(C)C(=O)C[C@]12C`: the “Ratio IC50” value with A549 [1] amounted to 2.5. For the same molecule, the values for the IC50 in the assay with A549 [2] and in the assay with A549 [3] were 28.8 µM and 11.5 µM, respectively.

As to `CC(=O)OC(C)(C)CCC(=O)[C@](C)(O)[C@H]1[C@H](O)C[C@@]2(C)[C@@H]3CC=C4[C@@H](C[C@H](Br)C(=O)C4(C)C)[C@]3(C)C(=O)C[C@]12C`, in the assay on A549 [1], the “Ratio IC50” value is 1.2. The figures for the IC50 in the assay on A549 [2] and in the assay on A549 [3] were 34.9 µM and 29.1 µM, respectively.

As to `CC(=O)OC(C)(C)/C=C/C(=O)[C@](C)(O)[C@H]1[C@H](O)C[C@@]2(C)[C@@H]3CC=C4[C@@H](C[C@H](Br)C(=O)C4(C)C)[C@]3(C)C(=O)C[C@]12C`, the “Ratio IC50” value in the assay on A549 [1] is 11.1. Moreover, the half-inhibitory concentration (IC50) with A549 [2] was 1.33 µM; in the assay on A549 [3], 0.12 µM.

`CC(=O)OC(C)(C)CCC(=O)[C@](C)(O)[C@H]1[C@H](O)C[C@@]2(C)[C@@H]3CC=C4[C@@H](C=C(N)C(=O)C4(C)C)[C@]3(C)C(=O)C[C@]12C`: the IC50 in the assay with A549 [2] and in the assay on A549 [3] was > 100 µM each time.

Turning to `CC(=O)O[C@@H]1C[C@@]2(C)[C@@H]3CC=C4[C@@H](C=C(N)C(=O)C4(C)C)[C@]3(C)C(=O)C[C@]2(C)[C@H]1[C@@](C)(O)C(=O)CCC(C)(C)OC(C)=O`, the results for the IC50 in the assay with A549 [2] and in the assay on A549 [3] were > 100 µM and 55.2 µM, respectively.

For the molecule `CC(=O)OC(C)(C)/C=C/C(=O)[C@](C)(O)[C@H]1[C@H](O)C[C@@]2(C)[C@@H]3CC=C4[C@@H](C=C(N)C(=O)C4(C)C)[C@]3(C)C(=O)C[C@]12C`, the “Ratio IC50” value with A549 [1] was determined as 3.5. Moreover, the figures for the IC50 with A549 [2] and with A549 [3] were 0.42 µM and 0.12 µM, respectively.

As for `CC(=O)OC(C)(C)CCC(=O)[C@](C)(O)[C@H]1[C@H](OC(=S)n2ccnc2)C[C@@]2(C)[C@@H]3CC=C4[C@@H](C[C@H](OC(=S)n5ccnc5)C(=O)C4(C)C)[C@]3(C)C(=O)C[C@]12C`, the “Ratio IC50” value in the assay with A549 [1] is 2.1. The figures for the concentration for half-maximal inhibition (IC50) with A549 [2] and in the assay with A549 [3] were 14.7 µM and 6.9 µM, respectively.

Turning to `CC(=O)OC(C)(C)CCC(=O)[C@](C)(O)[C@H]1[C@H](O)C[C@@]2(C)[C@@H]3CC=C4[C@@H](CCC(=O)C4(C)C)[C@]3(C)C(=O)C[C@]12C`, the values for the IC50 in the assay with A549 [2] and with A549 [3] were > 100 µM and 66.7 µM, respectively.

On to `CC(=O)OC(C)(C)CCC(=O)[C@](C)(O)[C@H]1CC[C@@]2(C)[C@@H]3CC=C4[C@@H](CCC(=O)C4(C)C)[C@]3(C)C(=O)C[C@]12C`, for which the half-maximal inhibitory concentration (IC50) with A549 [2] is > 100 µM; in the assay with A549 [3], 11.5 µM.

As for `CC(=O)[C@H]1[C@H](OC(=O)c2ccccc2)C[C@@]2(C)[C@@H]3CC=C4[C@@H](C[C@H](OC(=O)c5ccccc5)[C@@H](O)C4(C)C)[C@]3(C)C(=O)C[C@]12C`, the IC50 in the assay on A549 [2] and in the assay with A549 [3] was > 100 µM in each case.

As to `CC(=O)[C@H]1[C@H](O)C[C@@]2(C)[C@@H]3CC=C4[C@@H](C=C(O)C(=O)C4(C)C)[C@]3(C)C(=O)C[C@]12C`, the 50% inhibitory concentration (IC50) in the assay with A549 [2] and in the assay with A549 [3] was > 100 µM throughout.

Turning to `CC(=O)OC(C)(C)/C=C/[C@H](O)[C@](C)(O)[C@H]1[C@H](O)C[C@@]2(C)[C@@H]3CC=C4[C@@H](C[C@H](O)[C@@H](O)C4(C)C)[C@]3(C)C(=O)C[C@]12C`, the IC50 in the assay with A549 [2] and with A549 [3] was > 100 µM in each case.

In the case of `CC(=O)O[C@H]1C[C@@H]2C(=CC[C@@H]3[C@@]2(C)C(=O)C[C@]2(C)[C@@H]([C@@](C)(OC(=O)C(F)(F)F)C(=O)CCC(C)(C)OC(C)=O)[C@H](OC(C)=O)C[C@@]32C)C(C)(C)C1=O`, the IC50 in the assay on A549 [2] and in the assay on A549 [3] was > 100 µM each time.

In the case of `CC(=O)O[C@H]1C[C@@H]2C(=CC[C@@H]3[C@@]2(C)C(=O)C[C@]2(C)[C@@H]([C@@](C)(O)C(=O)CC=C(C)C)[C@H](OC(C)=O)C[C@@]32C)C(C)(C)C1=O`, the results for the IC50 in the assay on A549 [2] and in the assay on A549 [3] were > 100 µM and 42.6 µM, respectively.

As to `CC(=O)OC(C)(C)CCC(=O)[C@](C)(O)[C@H]1[C@H](O)C[C@@]2(C)[C@@H]3CC=C4[C@@H](C=CC(=O)C4(C)C)[C@]3(C)C(=O)C[C@]12C`, the “Ratio IC50” value in the assay on A549 [1] is given as 1.1. In addition, the IC50 in the assay with A549 [2] stood at 87.8 µM; in the assay with A549 [3], 77.7 µM.

As for `CC(=O)O[C@H]1C[C@@H]2C(=CC(=O)[C@@H]3[C@@]2(C)C(=O)C[C@]2(C)[C@@H]([C@@](C)(O)C(=O)CCC(C)(C)OC(C)=O)[C@H](OC(C)=O)C[C@@]32C)C(C)(C)C1=O`, the IC50 with A549 [2] and with A549 [3] was > 100 µM throughout.

Turning to `CC(=O)OC(C)(C)CCC(=O)[C@](C)(O)[C@H]1[C@H](O)C[C@@]2(C)[C@@H]3CC=C4[C@@H](C=C(O)C(=O)C4(C)C)[C@]3(C)C(=O)C[C@]12C`, the IC50 in the assay with A549 [2] and in the assay with A549 [3] was > 100 µM throughout.

In the case of `CC(=O)OC(C)(C)CCC(=O)[C@](C)(O)[C@H]1[C@H](O)C[C@@]2(C)[C@@H]3CC=C4[C@@H](C[C@H](O)C(=O)C4(C)C)[C@]3(C)C(=O)C[C@]12C` [23,24-DIHYDROCUCURBITACIN B], the “Ratio IC50” value in the assay on A549 [1] was 1.6. Further, the results for the IC50 in the assay on A549 [2] and in the assay on A549 [3] were 19.9 µM and 12.1 µM, respectively.

On to `CC(=O)OC(C)(C)/C=C/C(=O)[C@](C)(O)[C@H]1[C@H](O)C[C@@]2(C)[C@@H]3CC=C4[C@H](C[C@H](O)C(=O)C4(C)C)[C@]3(C)C(=O)C[C@]12C` [CUCURBITACIN B], for which, in the assay on A549 [1], the “Ratio IC50” value turned out to be 3.3. Moreover, the values for the concentration for half-maximal inhibition (IC50) with A549 [2] and with A549 [3] were 0.13 µM and 0.04 µM, respectively.

Take `COc1cccc2c1C(=O)c1c(O)c3c(c(O)c1C2=O)C[C@@](O)(C(=O)CO)C[C@@H]3O[C@H]1C[C@H](N)[C@H](O)[C@H](C)O1` [DOXORUBICIN]: the “Ratio IC50” value in the assay with A549 [1] worked out at 3.1. Besides, the values for the IC50 in the assay on A549 [2] and in the assay on A549 [3] were 3.69 µM and 1.18 µM, respectively.

Turning to `CC(=O)[C@H]1[C@H](O)C[C@@]2(C)[C@@H]3CC=C4[C@@H](C[C@H](O)[C@@H](O)C4(C)C)[C@]3(C)C(=O)C[C@]12C` [HEXANORCUCURBITACIN F], the IC50 in the assay on A549 [2] and in the assay with A549 [3] was > 100 µM each time.
